Key:
[1] = Stability in the solid state and in CDCl3 solution; assay type: physicochemical
[2] = in CHCl3; cited from earlier work
HCT116 = assay: In vitro cytotoxicity; assay type: cell-based, human; conditions: read-out: IC50 HCT116; MTT assay, 72 h incubation
Procedure, shortened: (§1)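 Cell lines: HeLa (cervical epithelial carcinoma), HepG2 (hepatocellular carcinoma), MCF-7 (breast carcinoma), HCT-116 (colorectal carcinoma), and HCC827 and NCI-H460 (non-small cell lung carcinoma).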

HepG2 = assay: In vitro cytotoxicity; assay type: cell-based, human; conditions: read-out: IC50 HepG2; MTT assay, 72 h incubation
Procedure, shortened: as §1

HCC827 = assay: In vitro cytotoxicity; assay type: cell-based, human; conditions: read-out: IC50 HCC827; MTT assay, 72 h incubation
Procedure, shortened: as §1

NCI-H460 [3] = assay: In vitro cytotoxicity in the dark; assay type: cell-based, human; conditions: read-out: IC50 NCI-H460 (dark)
Procedure, shortened: as §1

NCI-H460 [4] = assay: Light-induced cytotoxicity assay; assay type: cell-based, human; conditions: for PI = IC50(dark)/IC50(light): NCI-H460, phototoxicity index
Procedure, shortened: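 NCI-H460 cells were incubated with test compound, then exposed to visible light at 2.8 mW cm–2 for 1 h. […] Phototoxicity index = IC50(dark)/IC50(light).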

## [Ir^III(tmp)(IMe)Cl] [1a]
[1]
  Stable in the solid state and in CDCl3 solution for: 1 week

## [Ir^III(tmp)(BIMe)Cl] [1b]
[1]
  Stable in the solid state and in CDCl3 solution for: 1 week

## C1=Cc2nc1c(-c1ccccc1)c1ccc([nH]1)c(-c1ccccc1)c1nc(c(-c3ccccc3)c3ccc([nH]3)c2-c2ccccc2)C=C1 [H2tpp]
[2]
  Φso (quantum yield of singlet oxygen production): 0.55

## [Ir^III(F20tpp)(IMe)Cl] [1c]
[1]; under ambient conditions
  Decomposes within: ≤ 1 days

## [Ir^III(F20tpp)(BIMe)Cl] [1d]
[1]
  Stable in the solid state and in CDCl3 solution for: 1 week

## N.N.[Cl][Pt][Cl] [Cisplatin]
HCT116
  IC50: 6.94 ± 0.54 µM
HepG2
  IC50: 6.18 ± 0.82 µM
HCC827
  IC50: 9.61 ± 0.81 µM
NCI-H460 [3]
  IC50: 3.96 ± 0.48 µM
NCI-H460 [4]
  PI = IC50(dark)/IC50(light): 0.86
NCI-H460 [4]; listed as cisplatin
  PI = IC50(dark)/IC50(light): < 1
NCI-H460 [4]; read-out: IC50 NCI-H460 (light), visible light irradiation 2.8 mW cm^–2 for 1 h
  IC50: 4.61 ± 0.31 µM
